# Results as given in ChEMBL document CHEMBL1681633, “Design, synthesis, and in vitro characterization of novel hybrid peptidomimetic inhibitors of STAT3 protein” (Bioorg Med Chem, 2011).
# Calls of active or inactive are those of the source. The rule behind the calls is not given here.
# What was measured:
# [1] = molecular target: T1, Signal transducer and activator of transcription 3 (Mus musculus, UniProt P42227); assay: Inhibition of STAT3 dimerization in mouse NIH3T3 cells expressing v-Src assessed as disruption of STAT3-STAT3: DNA complexation in nucleus after 30 mins by electrophoretic mobility shift assay; format: cell-based
# T1 sequence (P42227 whole entry): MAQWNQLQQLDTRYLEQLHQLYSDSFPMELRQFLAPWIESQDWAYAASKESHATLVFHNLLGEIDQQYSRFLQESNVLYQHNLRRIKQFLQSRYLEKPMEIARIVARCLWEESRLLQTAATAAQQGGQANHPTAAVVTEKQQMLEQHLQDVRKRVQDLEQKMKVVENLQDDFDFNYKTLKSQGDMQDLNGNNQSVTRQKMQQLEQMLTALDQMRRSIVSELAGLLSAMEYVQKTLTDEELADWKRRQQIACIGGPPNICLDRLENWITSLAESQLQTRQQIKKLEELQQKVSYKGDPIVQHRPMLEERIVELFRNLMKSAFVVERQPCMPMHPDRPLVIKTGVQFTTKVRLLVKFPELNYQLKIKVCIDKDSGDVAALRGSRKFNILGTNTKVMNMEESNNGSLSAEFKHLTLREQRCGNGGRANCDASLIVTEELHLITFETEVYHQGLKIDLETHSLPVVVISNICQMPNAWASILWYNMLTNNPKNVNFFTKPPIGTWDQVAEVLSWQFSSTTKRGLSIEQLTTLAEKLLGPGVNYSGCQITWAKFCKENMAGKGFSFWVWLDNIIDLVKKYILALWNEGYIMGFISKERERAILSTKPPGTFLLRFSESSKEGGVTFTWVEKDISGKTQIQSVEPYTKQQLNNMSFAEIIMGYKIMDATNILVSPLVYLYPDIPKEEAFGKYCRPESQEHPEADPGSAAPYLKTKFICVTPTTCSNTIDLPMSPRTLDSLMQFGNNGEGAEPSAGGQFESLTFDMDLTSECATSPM
# Outline: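 Nuclear extracts from NIH3T3/v-Src (constitutively active STAT3), equal total protein, pre-incubated 30 min at room temperature with increasing compound concentrations, then with radiolabelled hSIE probe; EMSA with densitometry quantification.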
# [2] = molecular target: T1, Signal transducer and activator of transcription 3; assay: Displacement of 5-carboxyfluorescein-GpYLPQTV-NH2 from mouse recombinant His-tagged STAT3-SH2 domain expressed in Escherichia coli BL21 (DE3) by fluorescence polarization assay
# Outline: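 His-tagged protein expressed in BL21(DE3), Ni-column purified. STAT3 150 nM incubated with serial inhibitor concentrations 60 min at 30 °C in 50 mM NaCl, 10 mM HEPES, 1 mM EDTA, 0.1% NP-40; 15 min equilibration at room temperature; 10 nM final probe added, 30 min room temperature, then FP read.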
# [3] = Metabolic stability in human Caco2 cells at 10 uM at pH 7.4 after 90 mins by LC/MS analysis; format: ADME, cell-based; conditions: Caco-2 cells, read-out: Stability
# Outline: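 Caco-2 monolayers grown on PET membrane inserts (1.0 µm pore) at 75,000 cells/cm² and used on day 25, fully polarized and differentiated. Compound at 10 μM final, non-gradient pH 7.4/7.4, 90 min. Samples analysed by narrow-window mass-extraction LC/QTof-MS for parent-compound peak areas. Percent recovered or transported calculated relative to the initial dosing concentration.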
# [4] = molecular target: Signal transducer and activator of transcription 3 (Mus musculus) (UniProt P42227); assay: Inhibition of STAT3 dimerization in v-Src transformed mouse NIH3T3 cells assessed as suppression of STAT3-DNA binding activity in nucleus at 100 uM after 6 hrs by electrophoretic mobility shift assay; format: cell-based
# Signal transducer and activator of transcription 3 (Mus musculus), sequence (P42227 whole entry, the tested form may be a part): as the sequence (P42227 whole entry) above
# Outline: (§1)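 NIH3T3/v-Src cells treated with 100 μM compound for 6 or 24 h; nuclear extracts then tested for STAT3 DNA binding in vitro with radiolabelled hSIE probe by EMSA.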
# [5] = molecular target: Signal transducer and activator of transcription 3 (Mus musculus) (UniProt P42227); assay: Inhibition of STAT3 dimerization in v-Src transformed mouse NIH3T3 cells assessed as suppression of STAT3-DNA binding activity in nucleus at 100 uM after 24 hrs by electrophoretic mobility shift assay; format: cell-based; outline: as §1
# [6] = molecular target: T1, Signal transducer and activator of transcription 3; assay: Inhibition of mouse recombinant SH2 domain of His-tagged full-length STAT3 by surface plasmon resonance assay
# Outline: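 Purified STAT3 captured on a HisCap sensor chip by injecting 50 μg/ml protein; inhibitors at various concentrations in 1X PBS, 0.5% DMSO running buffer passed over chip; association and dissociation rate constants recorded, their ratio taken as KD.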
# Caco-2 = assay: Apparent permeability across apical to basolateral side in human Caco2 cells at 10 uM at pH 7.4 after 90 mins by LC/MS analysis; format: ADME, cell-based; conditions: caco-2, pH 7.4, […]
# [7] = molecular target: T2, Signal transducer and activator of transcription 1 (Mus musculus, UniProt P42225); assay: Displacement of 5-carboxyfluorescein-GpYDKPHVL-NH2 from mouse recombinant His-tagged STAT1-SH2 domain expressed in Escherichia coli BL21 (DE3) by fluorescence polarization assay
# T2 sequence (P42225 whole entry): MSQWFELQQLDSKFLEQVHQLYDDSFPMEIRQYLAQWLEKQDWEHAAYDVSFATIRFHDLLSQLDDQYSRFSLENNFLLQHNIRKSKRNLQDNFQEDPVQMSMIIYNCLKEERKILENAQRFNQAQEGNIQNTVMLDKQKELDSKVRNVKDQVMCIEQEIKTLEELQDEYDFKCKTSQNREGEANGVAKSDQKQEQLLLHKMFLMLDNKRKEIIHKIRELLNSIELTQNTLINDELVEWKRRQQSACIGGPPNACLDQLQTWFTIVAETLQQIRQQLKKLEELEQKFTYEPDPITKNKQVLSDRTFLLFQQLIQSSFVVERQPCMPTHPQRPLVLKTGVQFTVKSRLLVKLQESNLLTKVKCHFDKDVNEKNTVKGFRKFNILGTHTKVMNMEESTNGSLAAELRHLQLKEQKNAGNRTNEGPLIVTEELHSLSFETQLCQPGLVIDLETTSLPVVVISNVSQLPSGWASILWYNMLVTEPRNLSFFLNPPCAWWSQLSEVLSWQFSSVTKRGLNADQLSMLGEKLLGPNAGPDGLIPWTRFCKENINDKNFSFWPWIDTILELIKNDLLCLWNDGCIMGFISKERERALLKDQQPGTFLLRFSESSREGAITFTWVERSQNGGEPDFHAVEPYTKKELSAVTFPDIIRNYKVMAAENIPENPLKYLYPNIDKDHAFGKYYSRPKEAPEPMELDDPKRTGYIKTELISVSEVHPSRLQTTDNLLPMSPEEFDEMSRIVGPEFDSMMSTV
# Outline: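 His-tagged protein expressed in BL21(DE3), Ni-column purified. STAT1 80 nM incubated with serial inhibitor concentrations 60 min at 30 °C in 50 mM NaCl, 10 mM HEPES, 1 mM EDTA, 0.1% NP-40; 15 min equilibration at room temperature; 10 nM final probe added, 30 min room temperature, then FP read.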
# PANC-1 = assay: Antiproliferative activity against human PANC1 cells assessed as suppression of cell viability at 50 uM after 24 hrs by CyQuant cell viability assay; format: functional
# Outline: (§2)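 Cancer cells (human breast MDA-MB-231, pancreatic Panc-1, prostate DU-145) treated with a range of inhibitor concentrations, 30–50 μM, for 24 h. Growth and viability read by CyQuant cell proliferation/viability assay.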
# DU-145 = assay: Antiproliferative activity against human DU145 cells assessed as suppression of cell viability at 50 uM after 24 hrs by CyQuant cell viability assay; format: functional; outline: as §2
# HL-60 = assay: Antiproliferative activity against human HL60 cells assessed as suppression of cell viability after 24 hrs by CyQuant cell viability assay; format: functional, cell-based; conditions: HL-60, 24 h
# Outline: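 Cells incubated 24 h with a range of inhibitor concentrations; HL-60 cells (no aberrant STAT3 signalling) run as control alongside DU145, Panc-1, NIH3T3/vSrc and breast cancer lines. Viability/growth read by CyQuant assay.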
# MDA-MB-468 (human) = assay: Antiproliferative activity against human MDA-MB-468 cells assessed as suppression of cell viability at 50 uM after 24 hrs by CyQuant cell viability assay
# NIH3T3 = assay: Antiproliferative activity against mouse NIH/3T3 cells assessed as suppression of cell viability at 50 uM after 24 hrs by CyQuant cell viability assay; format: functional
SMILES,IC50 [1] [µM],Ki [2] [µM],other results
COC(=O)c1ccc(-c2cc(NC(=O)[C@H](CC(C)C)NC(=O)[C@H](Cc3ccc(OP(=O)(O)O)cc3)NC(=O)c3ccc(C#N)cc3)ccc2C(=O)NCc2ccccc2)cc1,> 200,26,–
CC(C)C[C@H](NC(=O)[C@H](Cc1ccc(O)cc1)NC(=O)c1ccc(C#N)cc1)C(=O)Nc1ccc(C(=O)NCc2ccccc2)c(-c2ccc(C(N)=O)cc2)c1,103,–,"remaining at […], 10 µM [3]: 52%; Activity [4]: Active; Activity [5]: Active; Kd [6]: 12 µM; Papp (Caco-2): > 0.5 ×10⁻⁶ cm/s"
COC(=O)c1cccc(-c2cc(NC(=O)[C@H](CC(C)C)NC(=O)[C@H](Cc3ccc(OP(=O)(O)O)cc3)NC(=O)c3ccc(C#N)cc3)ccc2C(=O)NCc2ccccc2)c1,40,10,–
CC(C)C[C@H](NC(=O)[C@H](Cc1ccc(OP(=O)(O)O)cc1)NC(=O)c1ccc(C#N)cc1)C(=O)Nc1cc(C(=O)NCc2ccccc2)cc(-c2ccc(C(N)=O)cc2)c1,5,9,inhibition [4]: 50%; Activity [5]: Active; Ki [7]: 16.5 µM; Kd [6]: 0.205 µM
COC(=O)c1cccc(-c2cc(NC(=O)[C@H](CC(C)C)NC(=O)[C@H](Cc3ccc(OP(=O)(O)O)cc3)NC(=O)c3ccc(C#N)cc3)cc(C(=O)NCc3ccccc3)c2)c1,66,23,–
COC(=O)c1ccc(-c2cc(NC(=O)[C@H](CC(C)C)NC(=O)[C@H](Cc3ccc(OP(=O)(O)O)cc3)NC(=O)c3ccc(C#N)cc3)cc(C(=O)NCc3ccccc3)c2)cc1,112,25,–
CC(C)C[C@H](NC(=O)[C@H](Cc1ccc(OP(=O)(O)O)cc1)NC(=O)c1ccc(C#N)cc1)C(=O)Nc1cc(C(=O)NCc2ccccc2)cc(-c2cccc(C#N)c2)c1,92,18,–
CC(C)C[C@H](NC(=O)[C@H](Cc1ccc(OP(=O)(O)O)cc1)NC(=O)c1ccc(C#N)cc1)C(=O)Nc1ccc(C(=O)NCc2ccccc2)c(-c2ccc(C#N)cc2)c1,33,11,–
CC(C)C[C@H](NC(=O)[C@H](Cc1ccc(OP(=O)(O)O)cc1)NC(=O)c1ccc(C#N)cc1)C(=O)Nc1cc(C(=O)NCc2ccccc2)cc(-c2ccc(C#N)cc2)c1,60,36,–
CC(C)C[C@H](NC(=O)[C@H](Cc1ccc(OP(=O)(O)O)cc1)NC(=O)c1ccc(C#N)cc1)C(=O)Nc1ccc(C(=O)NCc2ccccc2)c(-c2ccc(C(N)=O)cc2)c1,73.1,5,inhibition [4]: > 80%; Activity (PANC-1): 50%; Activity (DU-145): 50%; Activity [5]: Active; Ki [7]: 6.3 µM; IC50 (HL-60): > 200 µM; Kd [6]: 0.9 µM; Papp (Caco-2): < 0.5 ×10⁻⁶ cm/s; Activity (MDA-MB-468 (human)): 50%; Activity (NIH3T3): 50%
CC(C)C[C@H](NC(=O)[C@H](Cc1ccc(OP(=O)(O)O)cc1)NC(=O)c1ccc(C#N)cc1)C(=O)Nc1cc(C(=O)NCc2ccccc2)cc(-c2cccc(C(N)=O)c2)c1,188,38,–
CC(C)C[C@H](NC(=O)[C@H](Cc1ccc(O)cc1)NC(=O)c1ccc(C#N)cc1)C(=O)Nc1cc(C(=O)NCc2ccccc2)cc(-c2ccc(C(N)=O)cc2)c1,190,–,"remaining at […], 10 µM [3]: 36%; Activity [4]: inactive; Activity [5]: inactive; Kd [6]: 17 µM; Papp (Caco-2): > 0.5 ×10⁻⁶ cm/s"
CC(C)C[C@H](NC(=O)[C@H](Cc1ccc(OP(=O)(O)O)cc1)NC(=O)c1ccc(C#N)cc1)C(=O)Nc1ccc(C(=O)NCc2ccccc2)c(-c2cccc(C#N)c2)c1,64,13,–
CC(C)C[C@H](NC(=O)[C@H](Cc1ccc(OP(=O)(O)O)cc1)NC(=O)c1ccc(C#N)cc1)C(=O)Nc1ccc(C(=O)NCc2ccccc2)c(-c2cccc(C(N)=O)c2)c1,62,15,–
